{"data": "Published values collected from several papers", "target": "Dual specificity protein kinase CLK3 (CLK3, Homo sapiens, UniProt P49761)", "note": "Each line is one published result; the experiments were not run side by side."}
{"SMILES": "CC(C)(C)c1nc2c(s1)c1nc(N)ncc1c1ccc(NS(=O)(=O)c3c(F)cccc3F)c(F)c12", "assay": "enzyme activity, inhibitor, radiometric", "conditions": "1 µM", "quantity": "remaining activity", "result": "82%"}
{"SMILES": "CC(=O)C1=C(C)N(c2cccc(C(F)(F)F)c2)C(=O)N[C@@H]1c1ccc(C#N)nc1", "assay": "cell-free assay, competition with immobilised ligand", "conditions": "1 µM", "quantity": "remaining binding", "result": "100%"}
{"SMILES": "Cn1c2c(c3ccc(Cl)c(Cl)c31)C(C#N)C1(CCOCC1)NC2=O (stereo not shown)", "assay": "thermal stability, DSF", "conditions": "10 µM", "quantity": "ΔTm", "result": "0.1 °C"}
{"SMILES": "Cc1cnc(NC2CCOCC2)nc1-n1cnc(C(=O)NC(CN)c2cc(F)cc(Cl)c2)c1 (stereo not shown)", "assay": "enzyme activity, inhibitor, radiometric", "conditions": "1 µM", "quantity": "remaining activity", "result": "99%"}
{"SMILES": "Cn1c2c(c3ccc(Cl)c(Cl)c31)C(C#N)C(C)(C)NC2=O (stereo not shown)", "assay": "thermal stability, DSF", "conditions": "10 µM", "quantity": "ΔTm", "result": "1.9 °C"}
{"SMILES": "CC(C)(O)[C@H]1CC[C@H](Nc2ccc3ncc(-c4cccc(C(F)(F)F)c4)n3n2)CC1", "assay": "enzyme activity, inhibitor", "conditions": "1 µM", "quantity": "remaining activity", "result": "59.3%"}
{"SMILES": "C[S+]([O-])c1ccc(-c2nc(-c3ccncc3)c(-c3ccc(F)cc3)[nH]2)cc1 (stereo not shown)", "assay": "cell-free assay", "conditions": "0.5 µM", "quantity": "remaining signal", "result": "99.1%"}
{"SMILES": "CCC(=N\\O)/C(C)=C/c1ccc(F)cc1", "assay": "cell-free assay, competition with immobilised ligand", "conditions": "1 µM", "quantity": "remaining binding", "result": "73%"}
{"SMILES": "COc1cc2c(Nc3ccc(Br)cc3F)ncnc2cc1OCC1CCN(C)CC1", "assay": "cell-free assay", "conditions": "0.5 µM", "quantity": "remaining signal", "result": "100%"}
{"SMILES": "Nc1ncnc2occ(-c3ccc(NC(=O)Nc4cc(C(F)(F)F)ccc4F)cc3)c12", "assay": "cell-free assay, inhibitor", "conditions": "20 µM", "quantity": "remaining signal", "result": "54%"}
{"SMILES": "C[C@H](NC(=O)c1cnc2n1[C@](C)(Cc1ccc(C#N)cc1)C(=O)N2c1cc(Cl)c(F)c(Cl)c1)C(=O)NC1(c2ccccn2)CC1", "assay": "cell-free assay, competition with immobilised ligand", "conditions": "1 µM", "quantity": "remaining binding", "result": "96%"}
{"SMILES": "CCOc1cc(-c2nncn2C)ccc1Nc1ncc2cc(C)nc(NCC(C)(C)C)c2n1", "assay": "enzyme activity, inhibitor, FRET", "conditions": "1 µM", "quantity": "inhibition", "result": "< 15%"}
{"SMILES": "CCN(CC)CCNC(=O)c1c(C)[nH]c(/C=C2\\C(=O)Nc3ccc(F)cc32)c1C", "assay": "enzyme activity, inhibitor", "conditions": "10 µM", "quantity": "inhibition", "result": "23%"}
{"SMILES": "N#CC1c2c([nH]c3c(Cl)c(Cl)ccc23)C(=O)NC12CCCCC2 (racemic)", "assay": "thermal stability, DSF", "conditions": "10 µM", "quantity": "ΔTm", "result": "2.1 °C"}
{"SMILES": "CN1CCN(c2cnc3c(C4CCN(C(=O)c5ccc(OC(F)(F)F)cc5N)CC4)ncnc3c2)CC1", "assay": "cell-free assay, competition with immobilised ligand", "conditions": "1 µM", "quantity": "remaining binding", "result": "100%"}
{"SMILES": "COc1cc2c(N3CCN(C(=O)Nc4ccc(OC(C)C)cc4)CC3)ncnc2cc1OCCCN1CCCCC1", "assay": "cell-free assay", "conditions": "0.5 µM", "quantity": "remaining signal", "result": "93.4%"}
{"SMILES": "O=C(NC[C@@H]1[C@H]2CN(C(=O)OCc3cc(C(F)(F)F)cc(C(F)(F)F)c3)C[C@@H]12)c1ccc2[nH]nnc2c1", "assay": "cell-free assay, competition with immobilised ligand", "conditions": "1 µM", "quantity": "remaining binding", "result": "78%"}
{"SMILES": "Cc1ccc(Nc2nccc(N(C)c3ccc4c(C)n(C)nc4c3)n2)cc1S(N)(=O)=O", "assay": "enzyme activity, inhibitor", "conditions": "0.3 µM", "quantity": "inhibition", "result": "2%"}
{"SMILES": "O=C(O)[C@@H]1[C@@H](Cn2nnc3ccccc3c2=O)CC[C@H]1C(=O)c1ccc(OCCC2CCOCC2)cc1", "assay": "cell-free assay, competition with immobilised ligand", "conditions": "1 µM", "quantity": "remaining binding", "result": "91%"}
{"SMILES": "CC/C(=N\\NC(=O)NCc1cccc(O)c1)c1ccc(O)c(C)c1O", "assay": "enzyme activity, inhibitor", "conditions": "0.1 µM", "quantity": "inhibition", "result": "-1.4%"}
{"SMILES": "COc1cc(Cl)c(C(=O)N[C@@H](CN[C@H]2CC[C@@H](N)CC2)Cc2ccc(C#N)cc2)cc1-c1ccc(CN[C@H](C)c2ccc(C)cc2)o1", "assay": "enzyme activity, inhibitor", "conditions": "1 µM", "quantity": "remaining activity", "result": "99%"}
{"SMILES": "CNC(=O)c1cc(Oc2ccc(NC(=O)Nc3ccc(Cl)c(C(F)(F)F)c3)cc2)ccn1", "assay": "enzyme activity, inhibitor", "conditions": "0.3 µM", "quantity": "inhibition", "result": "-1%"}
{"SMILES": "Cn1c2c(c3ccc(Cl)c(Cl)c31)C(C#N)C1(CCNCC1)NC2=O (racemic)", "assay": "thermal stability, DSF", "conditions": "10 µM", "quantity": "ΔTm", "result": "2.2 °C"}
{"SMILES": "CN(C)C(=O)Cn1cc(-c2nc([C@@](C)(c3ccc(-c4cnc(N)nc4)cc3)C3CC3)no2)cn1", "assay": "cell-free assay, competition with immobilised ligand", "conditions": "1 µM", "quantity": "remaining binding", "result": "100%"}
{"SMILES": "Cn1c2c(Cl)c(Cl)ccc2c2cc[nH]c(=O)c21", "assay": "thermal stability, DSF", "conditions": "10 µM", "quantity": "ΔTm", "result": "1.5 °C"}
{"SMILES": "C[C@@]1(Cc2ccc(C#N)cc2)C(=O)N(c2cc(Cl)cc(Cl)c2)c2ncc(C(=O)NC3(c4nc(C5CCC5)no4)CC3)n21", "assay": "cell-free assay, competition with immobilised ligand", "conditions": "1 µM", "quantity": "remaining binding", "result": "100%"}
{"SMILES": "Oc1cccc(-c2nc(N3CCOCC3)c3oc4ncccc4c3n2)c1", "assay": "cell-free assay", "conditions": "0.5 µM", "quantity": "remaining signal", "result": "93.1%"}
{"SMILES": "O=C(Nc1cnn(-c2csc(C(=O)NC3COC3)c2)c1)Nc1c(F)cccc1Cl", "assay": "enzyme activity, inhibitor", "conditions": "5 µM", "quantity": "remaining activity", "result": "93.5%"}
{"SMILES": "CCN(CC)c1ccc(C2=NNC(=O)CC2C)cc1[N+](=O)[O-] (stereo not shown)", "assay": "enzyme activity, inhibitor", "conditions": "10 µM", "quantity": "remaining activity", "result": "85%"}
{"SMILES": "O=C1Nc2ccc(Cl)cc2C1=Cc1cc(Cl)c(O)c(Cl)c1", "assay": "cell-free assay", "conditions": "0.5 µM", "quantity": "remaining signal", "result": "90.9%"}
{"SMILES": "COc1cc2ncnc(Nc3ccc(Oc4ccccc4)c(C)c3C)c2cc1OC", "assay": "enzyme activity, inhibitor", "conditions": "1 µM", "quantity": "inhibition", "result": "-3%"}
